ChEMBL document CHEMBL4340554, “Design, synthesis and biological evaluation of novel 4,5-dihydro-[1,2,4]triazolo[4,3-f]pteridine derivatives as potential BRD4 inhibitors” (Bioorg Med Chem, 2019)
pIC50: −log10 of the molar value. Active and inactive are the calls of the source. The rule behind the calls is not given here.

Experiments:
[1] = test system: MV4-11; assay: Antiproliferative activity against human MV4-11 cells incubated for 72 hrs by CCK-8 assay; format: functional, cell-based; settings: MV4-11, 72 h
[2] = Inhibition of […] BRD4 bromodomain 1 incubated for 60 mins by TR-FRET assay
[3] = test system: HL-60; assay: Antiproliferative activity against human HL60 cells incubated for 72 hrs by CCK-8 assay; format: functional, cell-based; settings: HL-60, 72 h
[4] = test system: MV4-11; assay: Induction of apoptosis in human MV4-11 cells assessed as viable cells level at 1 uM incubated for 24 hrs by Annexin V-FITC and propidium iodide staining based flow cytometry (reference value: 97.7%); format: functional
[5] = test system: MV4-11; assay: Induction of apoptosis in human MV4-11 cells assessed as early apoptotic cells level at 1 uM incubated for 24 hrs by Annexin V-FITC and propidium iodide staining based flow cytometry (reference value: 0.8%); format: functional
[6] = test system: MV4-11; assay: Induction of apoptosis in human MV4-11 cells assessed as late apoptotic cells level at 1 uM incubated for 24 hrs by Annexin V-FITC and propidium iodide staining based flow cytometry (reference value: 1.5%); format: functional
[7] = test system: MV4-11; assay: Induction of apoptosis in human MV4-11 cells assessed as necrotic cells level at 1 uM incubated for 24 hrs by Annexin V-FITC and propidium iodide staining based flow cytometry (reference value: 0.0%); format: functional
[8] = test system: MV4-11; assay: Induction of apoptosis in human MV4-11 cells assessed as viable cells level at 5 uM incubated for 24 hrs by Annexin V-FITC and propidium iodide staining based flow cytometry (reference value: 97.7%); format: functional
[9] = test system: MV4-11; assay: Induction of apoptosis in human MV4-11 cells assessed as early apoptotic cells level at 5 uM incubated for 24 hrs by Annexin V-FITC and propidium iodide staining based flow cytometry (reference value: 0.8%); format: functional
[10] = test system: MV4-11; assay: Induction of apoptosis in human MV4-11 cells assessed as late apoptotic cells level at 5 uM incubated for 24 hrs by Annexin V-FITC and propidium iodide staining based flow cytometry (reference value: 1.5%); format: functional
[11] = test system: MV4-11; assay: Induction of apoptosis in human MV4-11 cells assessed as necrotic cells level at 5 uM incubated for 24 hrs by Annexin V-FITC and propidium iodide staining based flow cytometry (reference value: 0.0%); format: functional
[12] = test system: MV4-11; assay: Reduction in c-Myc protein expression in human MV4-11 cells at 1 to 10 uM incubated for 4 hrs Western blotting; format: functional, cell-based
Method in brief: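 MV4;11 leukemia cells (used within two months) were grown in IMDM with 10% FBS and 1% penicillin-streptomycin at 37℃ and 5% CO2. Log-phase cells were cultured 24 h, then treated for 4 h. They were lysed at 4℃ and protein was quantified by BCA. Lysates were run on SDS-PAGE (10% separating, 4% stacking gel) and transferred to PVDF. Membranes were blocked 2 h in 5% milk/TBST, probed overnight at 4℃ with anti-c-myc and anti-β-actin, and given secondary antibody for 2 h.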

[13] = test system: MV4-11; assay: Induction of cell cycle arrest in human MV4-11 cells assessed as accumulation at G1 phase incubated for 24 hrs by propidium iodide staining based flow cytometry; format: functional
Method in brief: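 MV4;11 cells, used within two months of culture, grown in IMDM with 10% FBS and 1% penicillin-streptomycin at 37℃ under CO2. Cells were treated with compound for 24 h and then processed with a cell cycle detection kit following the kit protocol. Phase distribution was analysed by flow cytometry.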

| SMILES | pIC50 [1] | pIC50 [2] | pIC50 [3] | other results |
| --- | --- | --- | --- | --- |
| CCCCc1ccc(Nc2ncc3c(n2)N(C2CCCC2)Cc2nnc(C)n2-3)cc1 | < 4.52 | 5.84 | < 4.52 |  |
| Cc1nnc2n1-c1cnc(Nc3ccc([N+](=O)[O-])cc3)nc1N(C1CCCC1)C2 | 4.67 | 6.27 | < 4.52 |  |
| COc1ccc(Nc2ncc3c(n2)N(C2CCCC2)Cc2nnc(C)n2-3)cc1 | 5.32 | 6.80 | 4.73 |  |
| Cc1nnc2n1-c1cnc(Nc3ccccc3)nc1N(C1CCCC1)C2 | 5.26 | 6.66 | 4.67 |  |
| Cc1nnc2n1-c1cnc(Nc3ccc(C(C)C)cc3)nc1N(C1CCCC1)C2 | 4.79 | 6.07 | < 4.52 |  |
| Cc1nnc2n1-c1cnc(Nc3ccc(C(C)(C)C)cc3)nc1N(C1CCCC1)C2 | < 4.52 | < 4.52 | < 4.52 |  |
| Cc1nnc2n1-c1cnc(Nc3ccccc3[N+](=O)[O-])nc1N(C1CCCC1)C2 | 4.97 | 6.74 | < 4.52 |  |
| Cc1ccc(Nc2ncc3c(n2)N(C2CCCC2)Cc2nnc(C)n2-3)cc1 | 5.13 | 6.42 | 4.54 |  |
| Cc1nnc2n1-c1cnc(Nc3ccc(S(C)(=O)=O)cc3)nc1N(C1CCCC1)C2 | 5.72 | 7.05 | 5.11 |  |
| Cc1cccc(Nc2ncc3c(n2)N(C2CCCC2)Cc2nnc(C)n2-3)c1 | < 4.52 | 5.81 | < 4.52 |  |
| Cc1ccccc1Nc1ncc2c(n1)N(C1CCCC1)Cc1nnc(C)n1-2 | 5.07 | 6.39 | < 4.52 |  |
| Cc1nnc2n1-c1cnc(Nc3ccc(Cl)cc3)nc1N(C1CCCC1)C2 | < 4.52 | 5.81 | < 4.52 |  |
| Cc1nnc2n1-c1cnc(Nc3cccc(Cl)c3)nc1N(C1CCCC1)C2 | < 4.52 | 5.84 | < 4.52 |  |
| COc1cccc(Nc2ncc3c(n2)N(C2CCCC2)Cc2nnc(C)n2-3)c1 | 5.17 | 6.74 | 4.59 |  |
| Cc1nnc2n1-c1cnc(Nc3ccc(N)cc3)nc1N(C1CCCC1)C2 | 5.82 | 7.10 | 5.15 | Activity [4]: 89.7%; Activity [5]: 0.5%; Activity [6]: 3.9%; Activity [7]: 5.9%; Activity [8]: 72.5%; Activity [9]: 3.8%; Activity [10]: 20.4%; Activity [11]: 3.4%; Activity [12]: Active; Activity [13]: Dose-dependent effect |
| COc1ccc(Nc2ncc3c(n2)N(C2CCCC2)Cc2nnc(C)n2-3)cc1OC | 5.17 | 6.66 | 4.57 |  |
| Cc1nnc2n1-c1cnc(Nc3ccc(F)cc3)nc1N(C1CCCC1)C2 | < 4.52 | 5.89 | < 4.52 |  |
| Cc1sc2c(c1C)C(c1ccc(Cl)cc1)=N[C@@H](CC(=O)OC(C)(C)C)c1nnc(C)n1-2 | 6.24 | 7.18 | 5.54 | Activity [4]: 84.5%; Activity [5]: 0.2%; Activity [6]: 9.1%; Activity [7]: 6.1%; Activity [8]: 61.6%; Activity [9]: 2.5%; Activity [10]: 31.9%; Activity [11]: 4%; Activity [13]: Dose-dependent effect |
| COc1ccccc1Nc1ncc2c(n1)N(C1CCCC1)Cc1nnc(C)n1-2 | 5.38 | 6.80 | 4.72 |  |
